Assay results reported in ChEMBL document CHEMBL3120116, “Toward synthesis of third-generation spin-labeled podophyllotoxin derivatives using isocyanide multicomponent reactions” (Eur J Med Chem, 2014).

Legend:
Format in all cases: functional, cell-based
DU-145 = test: Cytotoxicity against human DU145 cells after 72 hrs by SRB assay
Outline: (§1)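 Cells seeded at 3–5 × 10^3 per well in RPMI-1640 with 10% FBS containing graded sample concentrations, exposed 72 h. Attached cells fixed with cold 50% trichloroacetic acid 30 min, stained with 0.04% SRB 30 min, bound dye dissolved in 10 mM Tris-base, absorbance read at 515 nm. Triplicate experiments; IC50 reported. KBvin is a vincristine-selected MDR KB subline.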

[1] = Cytotoxicity against human KBVIN cells after 72 hrs by SRB assay; outline: as §1
A549 = test: Cytotoxicity against human A549 cells after 72 hrs by SRB assay; outline: as §1
KB = test: Cytotoxicity against human KB cells after 72 hrs by SRB assay; outline: as §1

Row | SMILES | IC50 (DU-145) | IC50 ([1]; kbvin) | IC50 (A549) | IC50 (KB) | IC50 ([1]; Homo sapiens, KBVIN, 72 h)
1 | CCCN(C(=O)C1=CC(C)(C)N([O])C1(C)C)C(C(=O)N[C@@H]1c2cc3c(cc2[C@@H](c2cc(OC)c(OC)c(OC)c2)[C@H]2C(=O)OC[C@@H]21)OCO3)c1ccc(OC)cc1 (some centres undefined) | > 20 µM | > 20 µM | > 20 µM | > 20 µM | 
2 | CCCN(C(=O)C1=CC(C)(C)N([O])C1(C)C)C1(C(=O)N[C@@H]2c3cc4c(cc3[C@@H](c3cc(OC)c(OC)c(OC)c3)[C@H]3C(=O)OC[C@@H]32)OCO4)CCCCC1 | > 20 µM | > 20 µM | > 20 µM | > 20 µM | 
3 | CCCC(C(=O)N[C@@H]1c2cc3c(cc2[C@@H](c2cc(OC)c(OC)c(OC)c2)[C@H]2C(=O)OC[C@@H]21)OCO3)N(C(=O)C1=CC(C)(C)N([O])C1(C)C)C(C)(C)C (some centres undefined) | > 20 µM | > 20 µM | > 20 µM | > 20 µM | 
4 | CCCC(C(=O)N[C@@H]1c2cc3c(cc2[C@@H](c2cc(OC)c(OC)c(OC)c2)[C@H]2C(=O)OC[C@@H]21)OCO3)N(CCC)C(=O)C1=CC(C)(C)N([O])C(C)(C)C1 (some centres undefined) | > 20 µM | > 20 µM | > 20 µM | > 20 µM | 
5 | CCCC(C(=O)N[C@@H]1c2cc3c(cc2[C@@H](c2cc(OC)c(OC)c(OC)c2)[C@H]2C(=O)OC[C@@H]21)OCO3)N(CCC)C(=O)C1CC(C)(C)N([O])C(C)(C)C1 (some centres undefined) | > 20 µM | > 20 µM | > 20 µM | > 20 µM | 
6 | COc1cc([C@@H]2c3cc4c(cc3[C@@H](NC(=O)C(C)(C)OC(=O)C3=CC(C)(C)N([O])C3(C)C)[C@H]3COC(=O)[C@H]23)OCO4)cc(OC)c1OC | 2.39 µM | 2.55 µM | 2.38 µM | 2.32 µM | 
7 | COc1cc([C@@H]2c3cc4c(cc3[C@@H](NC(=O)C(OC(=O)C3=CC(C)(C)N([O])C3(C)C)c3ccccc3)[C@H]3COC(=O)[C@H]23)OCO4)cc(OC)c1OC (some centres undefined) | > 20 µM | > 20 µM | > 20 µM | > 20 µM | 
8 | CCCC(OC(=O)C1=CC(C)(C)N([O])C1(C)C)C(=O)N[C@@H]1c2cc3c(cc2[C@@H](c2cc(OC)c(OC)c(OC)c2)[C@H]2C(=O)OC[C@@H]21)OCO3 (some centres undefined) | 7.07 µM | 8.88 µM | 8.86 µM | 7.12 µM | 
9 | COc1cc([C@@H]2c3cc4c(cc3[C@@H](NC(=O)C3(OC(=O)C5=CC(C)(C)N([O])C5(C)C)CCCCC3)[C@H]3COC(=O)[C@H]23)OCO4)cc(OC)c1OC | 8.74 µM | 13.7 µM | 9.52 µM | 9.24 µM | 
10 | COc1ccc(C(OC(=O)C2=CC(C)(C)N([O])C2(C)C)C(=O)N[C@@H]2c3cc4c(cc3[C@@H](c3cc(OC)c(OC)c(OC)c3)[C@H]3C(=O)OC[C@@H]32)OCO4)cc1 (some centres undefined) | 0.63 µM | 0.73 µM | 0.75 µM | 0.6 µM | 
11 | COc1cc([C@@H]2c3cc4c(cc3[C@@H](NC(=O)C(Cc3ccccc3)OC(=O)C3=CC(C)(C)N([O])C3(C)C)[C@H]3COC(=O)[C@H]23)OCO4)cc(OC)c1OC (some centres undefined) | 6.82 µM | 7.71 µM | 7.68 µM | 6.53 µM | 
12 | COc1cc([C@@H]2c3cc4c(cc3[C@@H](NC(=O)C(OC(=O)C3=CC(C)(C)N([O])C3(C)C)c3ccco3)[C@H]3COC(=O)[C@H]23)OCO4)cc(OC)c1OC (some centres undefined) | 6.55 µM | 7.35 µM | 7.38 µM | 7.12 µM | 
13 | COc1cc([C@@H]2c3cc4c(cc3[C@@H](NC(=O)C(OC(=O)C3=CC(C)(C)N([O])C3(C)C)c3ccc5c(c3)OCO5)[C@H]3COC(=O)[C@H]23)OCO4)cc(OC)c1OC (some centres undefined) | 1.37 µM | 2.03 µM | 1.46 µM | 1.12 µM | 
14 | CCCC(OC(=O)C1CC(C)(C)N([O])C(C)(C)C1)C(=O)N[C@@H]1c2cc3c(cc2[C@@H](c2cc(OC)c(OC)c(OC)c2)[C@H]2C(=O)OC[C@@H]21)OCO3 (some centres undefined) | 7.13 µM | 7.96 µM | 8.82 µM | 6.58 µM | 
15 | CCCC(OC(=O)C1=CC(C)(C)N([O])C(C)(C)C1)C(=O)N[C@@H]1c2cc3c(cc2[C@@H](c2cc(OC)c(OC)c(OC)c2)[C@H]2C(=O)OC[C@@H]21)OCO3 (some centres undefined) | 7.27 µM | 8.35 µM | 9.05 µM | 6.88 µM | 
16 | CCCC(C(=O)N[C@@H]1c2cc3c(cc2[C@@H](c2cc(OC)c(OC)c(OC)c2)[C@H]2C(=O)OC[C@@H]21)OCO3)N(C(=O)C1=CC(C)(C)N([O])C1(C)C)C1CCCCC1 (some centres undefined) | 11 µM | 8.83 µM | 8.98 µM | 9.35 µM | 
17 | CCCC(C(=O)N[C@@H]1c2cc3c(cc2[C@@H](c2cc(OC)c(OC)c(OC)c2)[C@H]2C(=O)OC[C@@H]21)OCO3)N(C(=O)C1=CC(C)(C)N([O])C1(C)C)c1ccccc1 (some centres undefined) | 9.78 µM | 7.47 µM | 8.4 µM | 8.49 µM | 
18 | COc1cc([C@@H]2c3cc4c(cc3[C@@H](NC(=O)C(c3ccccc3)N(C(=O)C3CC(C)(C)N([O])C(C)(C)C3)c3ccccc3)[C@H]3COC(=O)[C@H]23)OCO4)cc(OC)c1OC (some centres undefined) | 6.08 µM | 6.45 µM | 6.1 µM | 5.94 µM | 
19 | CCCN(C(=O)C1=CC(C)(C)N([O])C1(C)C)C(C)(C)C(=O)N[C@@H]1c2cc3c(cc2[C@@H](c2cc(OC)c(OC)c(OC)c2)[C@H]2C(=O)OC[C@@H]21)OCO3 | > 20 µM | > 20 µM | > 20 µM | > 20 µM | 
20 | CCCN(C(=O)C1=CC(C)(C)N([O])C(C)(C)C1)C(C)(C)C(=O)N[C@@H]1c2cc3c(cc2[C@@H](c2cc(OC)c(OC)c(OC)c2)[C@H]2C(=O)OC[C@@H]21)OCO3 | > 20 µM | > 20 µM | > 20 µM | > 20 µM | 
21 | CCCC(C(=O)N[C@@H]1c2cc3c(cc2[C@@H](c2cc(OC)c(OC)c(OC)c2)[C@H]2C(=O)OC[C@@H]21)OCO3)N(CCC)C(=O)C1=CC(C)(C)N([O])C1(C)C (some centres undefined) | > 20 µM | > 20 µM | > 20 µM | > 20 µM | 
22 | CCCN(C(=O)C1=CC(C)(C)N([O])C1(C)C)C(C(=O)N[C@@H]1c2cc3c(cc2[C@@H](c2cc(OC)c(OC)c(OC)c2)[C@H]2C(=O)OC[C@@H]21)OCO3)c1ccccc1 (some centres undefined) | > 20 µM | > 20 µM | > 20 µM | > 20 µM | 
23 | COc1cc([C@@H]2c3cc4c(cc3[C@@H](O[C@@H]3O[C@@H]5CO[C@@H](C)O[C@H]5[C@H](O)[C@H]3O)[C@H]3COC(=O)[C@H]23)OCO4)cc(OC)c1O [ETOPOSIDE] |  |  |  |  | > 20 µM
